# Assay results reported in ChEMBL document CHEMBL4270599, “Synthesis of a 3'-C-ethynyl-β-d-ribofuranose purine nucleoside library: Discovery of C7-deazapurine analogs as potent antiproliferative nucleosides” (Eur J Med Chem, 2018).
# Assays:
# [1] = test system: EKVX; experiment: Cytotoxicity against human EKVX cells after 48 hrs by SRB assay; type: functional; conditions: for TGI: read-out: TGI
# [2] = test system: NCI-H322M; experiment: Cytotoxicity against human NCI-H322M cells after 48 hrs by SRB assay; type: functional; conditions: for GI50: read-out: GI50; for TGI: read-out: TGI; for CC50: read-out: pLC50 (the source's name) (converted)
# [3] = test system: HCC 2998; experiment: Cytotoxicity against human HCC2998 cells after 48 hrs by SRB assay; type: functional; conditions: HCC 2998, 48 h; for GI50: read-out: GI50; for TGI: read-out: TGI
# [4] = test system: SF-539; experiment: Cytotoxicity against human SF539 cells after 48 hrs by SRB assay; type: functional; conditions: SF-539, 48 h; for GI50: read-out: GI50; for CC50: read-out: LC50 (the source's name); for TGI: read-out: TGI
# [5] = test system: Malme-3M; experiment: Cytotoxicity against human MALME-3M cells after 48 hrs by SRB assay; type: functional; conditions: for GI50: read-out: GI50; for CC50: read-out: LC50 (the source's name); for TGI: read-out: TGI
# [6] = test system: MDA-MB-435; experiment: Cytotoxicity against human MDA-MB-435 cells after 48 hrs by SRB assay; type: functional; conditions: MDA-MB-435, 48 h; for GI50: read-out: GI50; for TGI: read-out: TGI
# [7] = test system: ACHN; experiment: Cytotoxicity against human ACHN cells after 48 hrs by SRB assay; type: functional; conditions: for CC50: read-out: pLC50 (the source's name) (converted)
# [8] = test system: MCF7; experiment: Cytotoxicity against human MCF7 cells after 48 hrs by SRB assay; type: functional; conditions: MCF7, 48 h; for GI50: read-out: GI50; for CC50: read-out: LC50 (the source's name); for TGI: read-out: TGI
# [9] = test system: NCI-H522; experiment: Growth inhibition of human NCI-H522 cells assessed as cell growth at 10^-8 M incubated for 48 hrs by sulforhodamine B assay relative to control; type: functional; conditions: NCI-H522, 48 h, read-out: Activity
# [10] = test system: SF-295; experiment: Growth inhibition of human SF295 cells assessed as cell growth at 10^-8 M incubated for 48 hrs by sulforhodamine B assay relative to control; type: functional; conditions: SF-295, 48 h, read-out: Activity
# [11] = test system: SK-MEL-5; experiment: Growth inhibition of human SK-MEL-5 cells assessed as cell growth at 10^-8 M incubated for 48 hrs by sulforhodamine B assay relative to control; type: functional; conditions: SK-MEL-5, 48 h, read-out: Activity
# [12] = test system: IGROV-1; experiment: Growth inhibition of human IGROV1 cells assessed as cell growth at 10^-8 M incubated for 48 hrs by sulforhodamine B assay relative to control; type: functional; conditions: IGROV-1, 48 h, read-out: Activity
# [13] = test system: 786-0; experiment: Growth inhibition of human 786-0 cells assessed as cell growth at 10^-8 M incubated for 48 hrs by sulforhodamine B assay relative to control; type: functional; conditions: 786-0, 48 h, read-out: Activity
# [14] = test system: A498; experiment: Growth inhibition of human A498 cells assessed as cell growth at 10^-8 M incubated for 48 hrs by sulforhodamine B assay relative to control; type: functional; conditions: A498, 48 h, read-out: Activity
# [15] = test system: DU-145; experiment: Growth inhibition of human DU145 cells assessed as cell growth at 10^-8 M incubated for 48 hrs by sulforhodamine B assay relative to control; type: functional; conditions: DU-145, 48 h, read-out: Activity
# [16] = test system: K562; experiment: Growth inhibition of human K562 cells assessed as cell growth at 10^-7 M incubated for 48 hrs by sulforhodamine B assay relative to control; type: functional; conditions: K562, 48 h, read-out: Activity
# [17] = test system: COLO 205; experiment: Growth inhibition of human COLO205 cells assessed as cell growth at 10^-7 M incubated for 48 hrs by sulforhodamine B assay relative to control; type: functional; conditions: COLO 205, 48 h, read-out: Activity
# [18] = test system: U-251; experiment: Growth inhibition of human U251 cells assessed as cell growth at 10^-7 M incubated for 48 hrs by sulforhodamine B assay relative to control; type: functional; conditions: U-251, 48 h, read-out: Activity
# [19] = test system: SK-MEL-28; experiment: Growth inhibition of human SK-MEL-28 cells assessed as cell growth at 10^-7 M incubated for 48 hrs by sulforhodamine B assay relative to control; type: functional; conditions: SK-MEL-28, 48 h, read-out: Activity
# [20] = test system: HT-29; experiment: Growth inhibition of human HT-29 cells assessed as cell growth at 10^-6 M incubated for 48 hrs by sulforhodamine B assay relative to control; type: functional; conditions: HT-29, 48 h, read-out: Activity
# [21] = test system: KM12; experiment: Growth inhibition of human KM12 cells assessed as cell growth at 10^-6 M incubated for 48 hrs by sulforhodamine B assay relative to control; type: functional; conditions: KM12, 48 h, read-out: Activity
# [22] = test system: ACHN; experiment: Growth inhibition of human ACHN cells assessed as cell growth at 10^-6 M incubated for 48 hrs by sulforhodamine B assay relative to control; type: functional; conditions: read-out: Activity
# [23] = test system: DU-145; experiment: Growth inhibition of human DU145 cells assessed as cell growth at 10^-6 M incubated for 48 hrs by sulforhodamine B assay relative to control; type: functional; conditions: DU-145, 48 h, read-out: Activity
# [24] = test system: SR; experiment: Growth inhibition of human SR cells assessed as cell growth at 10^-5 M incubated for 48 hrs by sulforhodamine B assay relative to control; type: functional; conditions: read-out: Activity
# [25] = test system: HCT-116; experiment: Growth inhibition of human HCT116 cells assessed as cell growth at 10^-5 M incubated for 48 hrs by sulforhodamine B assay relative to control; type: functional; conditions: HCT-116, 48 h, read-out: Activity
# [26] = test system: CCRF-CEM; experiment: Growth inhibition of human CCRF-CEM cells assessed as cell growth at 10^-4 M incubated for 48 hrs by sulforhodamine B assay relative to control; type: functional; conditions: read-out: Activity
# [27] = test system: K562; experiment: Growth inhibition of human K562 cells assessed as cell growth at 10^-4 M incubated for 48 hrs by sulforhodamine B assay relative to control; type: functional; conditions: K562, 48 h, read-out: Activity
# [28] = test system: IGROV-1; experiment: Growth inhibition of human IGROV1 cells assessed as cell growth at 10^-4 M incubated for 48 hrs by sulforhodamine B assay relative to control; type: functional; conditions: IGROV-1, 48 h, read-out: Activity
# [29] = test system: TK-10; experiment: Growth inhibition of human TK10 cells assessed as cell growth at 10^-4 M incubated for 48 hrs by sulforhodamine B assay relative to control; type: functional; conditions: TK-10, 48 h, read-out: Activity
# [30] = test system: HMEC-1; experiment: Antiproliferative activity against HMEC1 cells after 4 days by Coulter counter method; type: cell-based; conditions: Homo sapiens, HMEC-1, 96 h
# Outline: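 Primary HUVEC, primary HMVEC-d and the HMEC-1 line seeded at 20,000 cells/well in gelatin-coated plates in EC growth medium (EGM2). After overnight incubation, 5-fold compound dilutions added. Cells proliferated four days with compound, then trypsinized and counted by Coulter counter to derive IC₅₀.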
# [31] = read-out: pLC50 (the source's name) (converted)
# [32] = read-out: LC50 (the source's name)
compound,measurement,setting,value
C#C[C@@]1(O)[C@@H](CO)O[C@@H](n2cc(Br)c3c(N)ncnc32)[C@@H]1O,GI50,[1]; read-out: GI50,0.15 to 0.261 µM
same,TGI,[1],1.25 to 5.75 µM
same,CC50,[1]; [31],> 100 µM
same,GI50,[2],0.326 to 0.372 µM
same,TGI,[2],4.74 to 5.41 µM
same,CC50,[2],> 100 µM
same,GI50,[3],0.169 to 0.24 µM
same,TGI,[3],0.525 to 1.25 µM
same,CC50,[3]; [31],> 100 µM
same,GI50,[4],0.238 to 0.372 µM
same,CC50,[4],22 to 30.9 µM
same,TGI,[4],1.14 to 2.04 µM
same,GI50,[5],0.627 to 0.799 µM
same,CC50,[5],81.9 to 82.6 µM
same,TGI,[5],12.2 to 14.1 µM
same,GI50,[6],0.105 to 0.294 µM
same,TGI,[6],5.36 to 19.7 µM
same,CC50,[6]; [31],> 100 µM
same,GI50,[7],0.234 µM
same,CC50,[7],> 100 µM
same,GI50,[8],0.016 to 0.0307 µM
same,CC50,[8],> 100 µM
same,TGI,[8],1.19 to 1.81 µM
same,growth at 0.01 µM,[9],89 to 95%
same,growth at 0.01 µM,[10],90 to 96%
same,growth at 0.01 µM,[11],93 to 96%
same,growth at 0.01 µM,[12],81 to 88%
same,growth at 0.01 µM,[13],86 to 91%
same,growth at 0.01 µM,[14],95 to 97%
same,growth at 0.01 µM,[15],98 to 100%
same,growth at 0.1 µM,[16],27 to 48%
same,growth at 0.1 µM,[17],24 to 69%
same,growth at 0.1 µM,[18],2 to 11%
same,growth at 0.1 µM,[19],77 to 94%
same,growth at 1 µM,[20],5 to 8%
same,growth at 1 µM,[21],21 to 26%
same,growth at 1 µM,[22],8%
same,growth at 1 µM,[23],15 to 16%
same,growth at 10 µM,[24],1 to 5%
same,growth at 10 µM,[25],3 to 5%
same,growth at 100 µM,[26],3 to 4%
same,growth at 100 µM,[27],7%
same,growth at 100 µM,[28],-2%
same,growth at 100 µM,[29],7%
same,IC50,[30],0.0045 µM
C#C[C@@]1(O)[C@@H](CO)O[C@@H](n2cc(Cl)c3c(N)ncnc32)[C@@H]1O,GI50,[1]; read-out: GI50,0.26 to 0.262 µM
same,CC50,[1]; [32],> 100 µM
same,TGI,[1],2.41 to 2.46 µM
same,GI50,[1]; read-out: pGI50 (converted),0.263 µM
same,GI50,[2],0.206 to 0.334 µM
same,TGI,[2],2.12 to 4.63 µM
same,CC50,[2],> 100 µM
same,GI50,[3],0.182 to 0.191 µM
same,CC50,[3]; [32],> 100 µM
same,TGI,[3],0.501 to 0.565 µM
same,GI50,[4],0.299 to 0.351 µM
same,CC50,[4],21.9 to 33.9 µM
same,TGI,[4],1.3 to 1.61 µM
same,GI50,[5],0.223 to 0.262 µM
same,CC50,[5],> 100 µM
same,TGI,[5],0.858 to 11.8 µM
same,GI50,[6],0.132 to 0.208 µM
same,CC50,[6]; [32],4.67 to 100 µM
same,TGI,[6],0.52 to 10.2 µM
same,GI50,[7],0.219 µM
same,CC50,[7],> 100 µM
same,GI50,[8],0.0218 to 0.0319 µM
same,CC50,[8],5.32 to 7.11 µM
same,TGI,[8],1.04 to 1.16 µM
same,growth at 0.01 µM,[9],82 to 88%
same,growth at 0.01 µM,[10],82 to 92%
same,growth at 0.01 µM,[11],90 to 97%
same,growth at 0.01 µM,[12],91 to 94%
same,growth at 0.01 µM,[13],80 to 82%
same,growth at 0.01 µM,[14],103 to 107%
same,growth at 0.01 µM,[15],96 to 100%
same,growth at 0.1 µM,[16],45 to 55%
same,growth at 0.1 µM,[17],43 to 69%
same,growth at 0.1 µM,[19],87 to 91%
same,growth at 1 µM,[21],3 to 12%
same,growth at 1 µM,[22],7%
same,growth at 1 µM,[23],7 to 12%
same,growth at 10 µM,[24],1 to 5%
same,growth at 10 µM,[25],4%
same,growth at 100 µM,[26],2 to 5%
same,growth at 100 µM,[27],7 to 8%
same,IC50,[30],0.0035 µM
